Measured values published in ChEMBL document CHEMBL5038594, “Structural Fine-Tuning of Desmuramylpeptide NOD2 Agonists Defines Their In Vivo Adjuvant Activity” (J Med Chem, 2021).
Calls of active or inactive are those of the source. The calls are words filed in the database; no cut-off is given here.

How the values were obtained:
PBMC [1] = assay: Immunostimulatory activity in human PBMC cells assessed as increase in IL-1beta production at 2 uM incubated for 18 hrs by flow cytometry analysis; format: functional, cell-based
How it was run: (§1)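 Human PBMCs from healthy donors, 1 × 10^6 cells/mL in RPMI 1640 with 10% FBS, treated with 2 μM compound or 0.1% DMSO, without or with LPS 10 ng/mL, for 18 h at 37 °C. Supernatant cytokines quantified by cytometric bead array (human inflammatory panel) on a flow cytometer against recombinant standards. Four independent donors. Repeated-measures one-way ANOVA with Dunnett.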

MEC1 [2] = assay: Cytotoxicity against human MEC-1 cells cocultured with human PBMC cells assessed as inhibition of cell proliferation at 10 uM incubated with PBMC cells for 18 hrs followed by co-incubation with MEC-1 cells for 4 hrs by SYTOX blue staining based flow cytometric analysis; format: functional
How it was run: (§2)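 Effector cells are freshly Ficoll-isolated human PBMCs, 4 × 10^5 per well, pretreated 18 h with compound or 0.1% DMSO. CFSE-labelled K562 or MEC1 targets, 1 × 10^4 per well, are then added at 40:1 effector:target ratio and co-incubated 4 h at 37 °C. Dead targets are CFSE+/Sytox blue+ by flow cytometry. Results are relative to vehicle. Duplicates; three (MEC1) or four (K562) independent experiments. One-way ANOVA with Dunnett.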

[3] = molecular target: T1, Nucleotide-binding oligomerization domain-containing protein 1 (Homo sapiens) (UniProt Q9Y239); assay: Agonist activity at NOD1 in HEK-Blue hNOD2 cells assessed as increase in NFkappaB transactivation-mediated SEAP activity measured after 18 hrs by spectrophotometric method; format: cell-based; conditions: HEK-Blue hNOD1, in the assay text read “HEK-Blue hNOD1 cells” for “HEK-Blue hNOD2 cells”
T1 sequence (whole entry): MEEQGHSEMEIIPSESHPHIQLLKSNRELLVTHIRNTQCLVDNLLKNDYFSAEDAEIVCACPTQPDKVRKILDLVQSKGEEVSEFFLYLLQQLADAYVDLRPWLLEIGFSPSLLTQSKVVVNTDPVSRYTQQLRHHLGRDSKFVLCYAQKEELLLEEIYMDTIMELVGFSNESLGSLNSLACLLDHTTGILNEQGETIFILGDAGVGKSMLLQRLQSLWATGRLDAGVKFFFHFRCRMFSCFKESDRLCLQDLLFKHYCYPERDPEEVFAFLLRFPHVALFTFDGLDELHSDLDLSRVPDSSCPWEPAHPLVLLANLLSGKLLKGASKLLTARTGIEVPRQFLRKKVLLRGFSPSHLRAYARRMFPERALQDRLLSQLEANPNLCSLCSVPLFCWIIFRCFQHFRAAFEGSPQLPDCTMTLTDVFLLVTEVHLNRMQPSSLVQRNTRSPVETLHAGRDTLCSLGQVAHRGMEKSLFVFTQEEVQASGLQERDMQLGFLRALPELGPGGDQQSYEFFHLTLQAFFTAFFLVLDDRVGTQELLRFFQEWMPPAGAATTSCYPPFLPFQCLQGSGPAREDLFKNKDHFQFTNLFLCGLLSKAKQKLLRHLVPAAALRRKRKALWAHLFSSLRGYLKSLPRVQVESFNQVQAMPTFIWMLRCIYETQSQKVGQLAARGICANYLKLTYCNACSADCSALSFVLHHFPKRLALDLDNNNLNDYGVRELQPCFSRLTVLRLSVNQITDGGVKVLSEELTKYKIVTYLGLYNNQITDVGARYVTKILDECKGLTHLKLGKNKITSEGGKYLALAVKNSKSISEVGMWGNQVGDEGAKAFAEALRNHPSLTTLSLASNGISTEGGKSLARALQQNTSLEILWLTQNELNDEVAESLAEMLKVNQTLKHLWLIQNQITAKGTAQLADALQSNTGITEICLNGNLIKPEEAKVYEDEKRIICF
How it was run: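 Counter-screen in HEK-Blue NOD1 cells (HEK293 stably expressing human NOD1 plus an NF-κB-inducible SEAP reporter), seeded at 2.5 × 10^5 cells/mL in HEK-Blue detection medium. Compounds at 2 μM versus 0.1% DMSO vehicle, 18 h at 37 °C, 5% CO2. SEAP read as absorbance at 630 nm. Duplicates, at least two independent experiments.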

K562 = assay: Cytotoxicity against human K562 cells cocultured with human PBMC cells assessed as inhibition of cell proliferation at 10 uM incubated with PBMC cells for 18 hrs followed by co-incubation with K562 cells for 4 hrs by SYTOX blue staining based flow cytometric analysis; format: functional; how it was run: as §2
PBMC [4] = assay: Immunostimulatory activity in human PBMC cells assessed as increase in IL-6 production at 2 uM incubated for 18 hrs by flow cytometry analysis; format: functional, cell-based; how it was run: as §1
PBMC [5] = assay: Immunostimulatory activity in human PBMC cells assessed as increase in LPS-induced IL-6 production at 2 uM incubated for 18 hrs by flow cytometry analysis; format: functional, cell-based; how it was run: as §1
PBMC [6] = assay: Immunostimulatory activity in human PBMC cells assessed as increase in LPS-induced TNF-alpha production at 2 uM incubated for 18 hrs by flow cytometry analysis; format: functional, cell-based; how it was run: as §1
Mus musculus = assay: Immuno-adjuvant activity in NIH/OlaHsd mouse assessed as increase in ovalbumin specific IgG production in sera at 0.15 micromol administered subcutaneously on day 1 and as booster dose on day 21 and 28 with ovalbumin loaded liposomes by ELISA; format: functional, organism-based; conditions: dose 0.15 µmol, time 28.0 day
How it was run: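 Groups of 5 female NIH/OlaHsd mice, 2.0–2.5 months old, immunized with ovalbumin-loaded liposomes (10 μg ovalbumin per dose) containing 0.15 μmol adjuvant per dose. Liposomes were neutral (PC–cholesterol 7:5), anionic (PC–cholesterol–dicetylphosphate 7:5:1) or mannosylated (PC–cholesterol–mannose-PEG-PA 7:5:0.5). Serum ovalbumin-specific IgG, IgG1 and IgG2a measured 1 week after the second booster. Mean ± SEM.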

BMDC = assay: Induction of mouse BMDC-mediated ovalbumin specific CD4+ T cell activation assessed as increase in CD25 expression at 10 uM incubated for 72 hrs by CFSE staining based flow cytometric analysis; format: functional
How it was run: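 BMDCs from C57BL/6 mouse tibia (7 days in GM-CSF 20 ng/mL, >90% CD11c+) pulsed 18 h with compound (1 or 10 μM) plus ovalbumin 50 μg/mL, then washed. They were cocultured 72 h with CFSE-labelled naive OT-II CD4+ T cells. CD25+/CFSE-low fraction of live Thy1.2+CD4+ cells read by flow cytometry; supernatant cytokines also measured. Duplicates of two independent experiments.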

[7] = Cytotoxicity against HEK-Blue hNOD2 cells assessed as reduction in metabolic activity at 20 uM incubated for 18 hrs by MTS assay; format: toxicity, cell-based; conditions: human, hek-blue hnod2, 18 h
How it was run: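 HEK-Blue NOD2 cells, 40 000 per well, exposed to 20 μM compound or 0.1% DMSO for 18 h at 37 °C, 5% CO2. Metabolic activity measured by MTS (CellTiter 96 AQueous One) reagent. Duplicates, two independent biological replicates.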

MEC1 [8] = assay: Cytotoxicity against human MEC-1 cells cocultured with human PBMC cells assessed as inhibition of cell proliferation at 1 uM incubated with PBMC cells for 18 hrs followed by co-incubation with MEC-1 cells for 4 hrs by SYTOX blue staining based flow cytometric analysis; format: functional; how it was run: as §2

CCCCCCCCCCCCCCCCCC(=O)Oc1ccc(/C=C/C(=O)NCC(=O)N[C@H](C(=O)N[C@H](CCC(=O)OCC)C(=O)OCC)C(C)C)cc1OC
Activity (PBMC [1]): inactive | Activity (MEC1 [2]): Active | Activity [3]: inactive | Activity (K562): Active | Activity (PBMC [4]): inactive | Activity (PBMC [5]): Active | Activity (PBMC [6]): Active | Activity (Mus musculus): Active | Activity (BMDC): Active | Activity [7]: Non-Toxic | Activity (MEC1 [8]): inactive
